Our source for the inhibition, IC50 and microsomal intrinsic clearance values is ChEMBL document CHEMBL5108074 (J Med Chem, 2022).

For data set [1], the target named is T1, Plasma kallikrein (Homo sapiens, UniProt P03952). As to the kind of experiment: Inhibition of human plasma kallikrein using H-D-Pro-Phe-Arg-AFC as flurogenic substrate at 1000 nM preincubated for 5 mins followed by substrate addition by fluorometer analysis relative to control. It is filed as cell-free. In a few lines: (§1)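 Crude library compounds (unpurified, dissolved in DMSO) were screened twice, once at each of the single concentrations. Human plasma kallikrein was preincubated with compound for 5 min, then H-D-Pro-Phe-Arg-AFC was added. Activity was followed as the kinetic rate of fluorogenic substrate cleavage, and percent inhibition was calculated relative to control.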
T1 sequence (P03952 20-390 limits assumed): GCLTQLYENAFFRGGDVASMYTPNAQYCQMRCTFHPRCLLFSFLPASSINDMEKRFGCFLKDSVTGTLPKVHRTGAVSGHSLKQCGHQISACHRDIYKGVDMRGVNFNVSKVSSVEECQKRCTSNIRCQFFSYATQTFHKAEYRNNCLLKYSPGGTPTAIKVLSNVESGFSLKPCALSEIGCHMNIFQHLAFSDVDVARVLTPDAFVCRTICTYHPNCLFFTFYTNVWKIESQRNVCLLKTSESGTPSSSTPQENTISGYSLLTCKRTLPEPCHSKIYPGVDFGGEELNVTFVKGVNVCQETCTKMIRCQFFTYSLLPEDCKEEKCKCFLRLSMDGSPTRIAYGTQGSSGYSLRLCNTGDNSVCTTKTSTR
T1 sequence (P03952 391-638 limits assumed): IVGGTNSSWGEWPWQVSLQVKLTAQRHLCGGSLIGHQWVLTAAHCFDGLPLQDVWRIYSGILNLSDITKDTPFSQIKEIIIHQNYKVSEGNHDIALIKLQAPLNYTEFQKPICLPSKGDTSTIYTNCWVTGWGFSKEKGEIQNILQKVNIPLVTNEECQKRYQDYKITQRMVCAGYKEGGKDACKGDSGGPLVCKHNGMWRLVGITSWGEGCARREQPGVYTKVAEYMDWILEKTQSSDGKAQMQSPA

The target in data set [2] is T1, Plasma kallikrein. As to the kind of experiment: Inhibition of human plasma kallikrein using H-D-Pro-Phe-Arg-AFC as flurogenic substrate at 100 nM preincubated for 5 mins followed by substrate addition by fluorometer analysis relative to control. It is filed as cell-free. The essentials:
as §1

Data set [3] concerns the target T1, Plasma kallikrein. In words: Inhibition of human plasma kallikrein using H-D-Pro-Phe-Arg-AFC as flurogenic substrate preincubated for 5 mins followed by substrate addition by fluorometer analysis. It is filed as cell-free.
Data set [4] in a line: Metabolic stability in human liver microsomes assessed as intrinsic clearance per mg of protein measured upto 60 mins in presence of NADPH regenerating system by LC-MS/MS analysis. It is filed as ADME, Microsome. The note with it: microsomes, 1 h. (In general: Liver microsomes are a subcellular fraction often used to study metabolism.)

pIC50: −log10 of the molar value.

As to `Cc1cccc(CNC(=O)c2cnn(Cc3ccc(Cn4ccccc4=O)cc3)c2)c1`, the inhibition (as a rule, the change of the read-out against control, counted positive when it falls) was determined as 57% on Plasma kallikrein [1] and 11% on Plasma kallikrein [2].

Take `Cc1cc(C(=O)NCc2ccc(CN)cc2)c(C)n1Cc1cccs1`: the negative-log IC50 (pIC50) (usually the negative decadic logarithm of the IC50, by convention in mol/L) against Plasma kallikrein [3] is 5.57.

With `COCc1nn(Cc2ccc(Cn3ccccc3=O)cc2)cc1C(=O)NCc1cc[nH]n1`, the pIC50 against Plasma kallikrein [3] is 6.24.

Regarding `O=C(NCc1cccc(Cl)c1)c1cnn(Cc2ccc(Cn3ccccc3=O)cc2)c1`, the inhibition is 74% on Plasma kallikrein [1] and 20% against Plasma kallikrein [2].

Compound `COCc1nn(Cc2ccc(Cn3ccccc3=O)cc2)cc1C(=O)NCc1ncc(F)cc1F` showed a pIC50 at Plasma kallikrein [3] of 5.65.

As to `COCc1nn(Cc2ccc(Cn3ccccc3=O)cc2)cc1C(=O)NCc1nccc(Cl)c1F`, the pIC50 against Plasma kallikrein [3] was 7.03.

In turn, `Cc1cc(C(=O)NCc2ccc(CN)cc2)c(C)n1CCc1ccccc1` had a negative-log IC50 (pIC50) on Plasma kallikrein [3] below 5.00.

At Plasma kallikrein [3], `N=C(N)c1ccc(CNC(=O)c2cnn(Cc3ccccc3)c2)cc1` gave a negative-log IC50 (pIC50) of 7.21.

Regarding `COc1ccccc1CNC(=O)c1cnn(Cc2ccc(Cn3ccccc3=O)cc2)c1`, the inhibition came out at 63% against Plasma kallikrein [1] and 11% at Plasma kallikrein [2].

`Cc1cc(C(=O)NCc2ccc(C(=N)N)cc2)c(C)n1Cc1ccccc1` showed a pIC50 against Plasma kallikrein [3] of 8.26.

The compound `Cc1cc(C(=O)NCc2ccc(CN)cc2)c(C)n1CCCCc1ccccc1` gave a pIC50 at Plasma kallikrein [3] of 6.04. This pIC50 is 2.22 log units lower than that of the compound before.

In the case of `Cc1cc(C(=O)NCc2ccc(CN)cc2)c(C)n1Cc1csc(-c2cccnc2)c1`, the pIC50 at Plasma kallikrein [3] is 6.36.

For the compound `O=C(NCc1c(Cl)cccc1Cl)c1cnn(Cc2ccc(Cn3ccccc3=O)cc2)c1`, the inhibition came to 94% against Plasma kallikrein [1] and 56% against Plasma kallikrein [2]. The compound also showed a negative-log IC50 (pIC50) on Plasma kallikrein [3] of 7.40.

For `Cc1ccc(CNC(=O)c2cnn(Cc3ccc(Cn4ccccc4=O)cc3)c2)cc1`, the inhibition amounted to 84% on Plasma kallikrein [1] and 36% against Plasma kallikrein [2]. In addition, the pIC50 against Plasma kallikrein [3] was 7.06.

At Plasma kallikrein [3], `Cc1cnn(Cc2ccc(Cn3c(C)cc(C(=O)NCc4ccc(CN)cc4)c3C)cc2)c1` had a negative-log IC50 (pIC50) of 7.19.

`COCc1nn(Cc2ccc(Cn3ccccc3=O)cc2)cc1C(=O)NCc1sccc1Cl`: on Plasma kallikrein [3], the pIC50 is 6.68.

With `Cc1cc(C(=O)NCc2ccc(CN)cc2)c(C)n1Cc1cccc(-c2ccccc2)c1`, the negative-log IC50 (pIC50) on Plasma kallikrein [3] was 6.14. This pIC50 lies 0.54 log units lower than the previous one.

At Plasma kallikrein [3], `COCc1nn(Cc2ccc(Cn3ccccc3=O)cc2)cc1C(=O)NCc1cc(C)[nH]n1` showed a negative-log IC50 (pIC50) of 6.66.

Regarding `CCOc1ccnc(CNC(=O)c2cn(Cc3ccc(Cn4ccccc4=O)cc3)nc2COC)c1F`, the pIC50 against Plasma kallikrein [3] is 8.10. Further, the microsomal intrinsic clearance in data set [4] amounted to 69 µL/min.

On to `Cc1cccc(C)c1CNC(=O)c1cnn(Cc2ccc(Cn3ccccc3=O)cc2)c1`, for which the inhibition against Plasma kallikrein [1] turned out to be 89%; against Plasma kallikrein [2] it was 53%. On Plasma kallikrein [3], this compound showed a pIC50 of 7.17.

Take `O=C(NCc1c(F)cccc1C(F)(F)F)c1cnn(Cc2ccc(Cn3ccccc3=O)cc2)c1`: the values for the inhibition against Plasma kallikrein [1] and at Plasma kallikrein [2] were 97% and 83%, respectively. Besides, the pIC50 against Plasma kallikrein [3] is 8.11.

In turn, `Cc1cc(C(=O)NCc2ccc(CN)cc2)c(C)n1Cc1csc(-c2ccccc2)c1` showed a pIC50 at Plasma kallikrein [3] of 6.22.

The compound `NCc1ccc(CNC(=O)c2cnn(Cc3csc(-c4ccccc4)n3)c2)cc1` had a pIC50 against Plasma kallikrein [3] of 6.07.

`COCc1nn(Cc2ccc(Cn3ccccc3=O)cc2)cc1C(=O)NCc1ncc(Cl)cc1C#N` gave a negative-log IC50 (pIC50) against Plasma kallikrein [3] of 6.60.

`COCc1nn(Cc2ccc(Cn3ccccc3=O)cc2)cc1C(=O)NCc1nc(OC)ccc1F` had a negative logarithm of the IC50 (pIC50) against Plasma kallikrein [3] of 6.05.

The compound `COCc1nn(Cc2ccc(Cn3ccccc3=O)cc2)cc1C(=O)NCc1nccc(C)c1Cl` showed a pIC50 against Plasma kallikrein [3] of 6.52.

At Plasma kallikrein [3], `Cc1cc(C(=O)NCc2ccc(CN)cc2)c(C)n1CCCc1ccccc1` gave a pIC50 of 5.32.

`COc1ccnc(CNC(=O)c2cn(Cc3ccc(Cn4ccccc4=O)cc3)nc2C2CC2)c1F` gave a pIC50 at Plasma kallikrein [3] of 8.36. In data set [4], the microsomal intrinsic clearance was 49 µL/min.

Regarding `Cc1cnn(Cc2ccc(Cn3cc(C(=O)NCc4ccc5c(N)nccc5c4)cn3)cc2)c1`, the microsomal intrinsic clearance in data set [4] came to 181 µL/min.

On to `Cc1cc(C(=O)NCc2ccc(CN)cc2)c(C)n1Cc1csc(Cc2ccccc2)n1`, for which the negative-log IC50 (pIC50) against Plasma kallikrein [3] is 5.57.

Compound `Cc1cc(C(=O)NCc2ccc(CN)cc2)c(C)n1Cc1ccccc1` had a negative-log IC50 (pIC50) at Plasma kallikrein [3] of 5.43. The pIC50 values of the last two compounds are within 0.2 log units of each other.

`O=C(NCc1ccccc1Cl)c1cnn(Cc2ccc(Cn3ccccc3=O)cc2)c1`: the inhibition is 67% at Plasma kallikrein [1] and 12% against Plasma kallikrein [2].

For `Cc1cc(C(=O)NCc2ccc(CN)cc2)c(C)n1Cc1coc(-c2ccccc2)n1`, the pIC50 against Plasma kallikrein [3] is 6.32.

With `COCc1nn(Cc2ccc(Cn3ccccc3=O)cc2)cc1C(=O)NCc1cnccc1C(F)(F)F`, the pIC50 against Plasma kallikrein [3] was 6.34.

Turning to `Cc1ccccc1CNC(=O)c1cnn(Cc2ccc(Cn3ccccc3=O)cc2)c1`, the inhibition against Plasma kallikrein [1] turned out to be 62%; against Plasma kallikrein [2], 12%.

Compound `COc1ccc(F)c(CNC(=O)c2cnn(Cc3ccc(Cn4ccccc4=O)cc3)c2)c1F` gave a negative-log IC50 (pIC50) against Plasma kallikrein [3] of 8.52. The microsomal intrinsic clearance in data set [4] was found to be 36 µL/min.

Turning to `O=C(NCc1ccccc1)c1cnn(Cc2ccc(Cn3ccccc3=O)cc2)c1`, the figures for the inhibition against Plasma kallikrein [1] and against Plasma kallikrein [2] were 29% and 0%, respectively.

In the case of `O=C(NCc1c(F)cccc1Cl)c1cnn(Cc2ccc(Cn3ccccc3=O)cc2)c1`, the inhibition at Plasma kallikrein [1] stood at 92%; at Plasma kallikrein [2] it was 61%. For the same compound, the negative-log IC50 (pIC50) against Plasma kallikrein [3] is 7.51.

Consider `COc1ccnc(CNC(=O)c2cnn(Cc3ccc(Cn4ccccc4=O)cc3)c2)c1F`, for which, at Plasma kallikrein [3], the pIC50 is 8.29. For the same compound, the microsomal intrinsic clearance in data set [4] was 2 µL/min.

As to `Cc1cc(C(=O)NCc2ccc(CN)cc2)c(C)n1Cc1cc(-c2ccccc2)cs1`, the negative logarithm of the IC50 (pIC50) against Plasma kallikrein [3] was 6.24.

On to `O=C(NCc1ccccc1F)c1cnn(Cc2ccc(Cn3ccccc3=O)cc2)c1`, for which the inhibition against Plasma kallikrein [1] was 59%; against Plasma kallikrein [2] it was 13%.

`COCc1nn(Cc2ccc(Cn3ccccc3=O)cc2)cc1C(=O)NCc1ncc(C)c(OC)c1C` showed a negative-log IC50 (pIC50) against Plasma kallikrein [3] of 7.43.

With `O=C(NCc1ccc(Cl)cc1)c1cnn(Cc2ccc(Cn3ccccc3=O)cc2)c1`, the inhibition at Plasma kallikrein [1] was found to be 60%; at Plasma kallikrein [2] it was 13%.

In the case of `COCc1nn(Cc2ccc(Cn3ccccc3=O)cc2)cc1C(=O)NCc1nccc(OC(C)C)c1F`, at Plasma kallikrein [3], the negative logarithm of the IC50 (pIC50) was 5.62.

For the compound `Cc1cc(C(=O)NCc2ccc(CN)cc2)c(C)n1Cc1csc(-c2ccccc2)n1`, the pIC50 at Plasma kallikrein [3] was 7.14.

Regarding `COCc1nn(Cc2ccc(Cn3ccccc3=O)cc2)cc1C(=O)NCc1nccc(C)c1F`, at Plasma kallikrein [3], the negative-log IC50 (pIC50) is 6.85.

Consider `O=C(NCc1c(F)cccc1F)c1cnn(Cc2ccc(Cn3ccccc3=O)cc2)c1`, for which the values for the inhibition at Plasma kallikrein [1] and at Plasma kallikrein [2] were 88% and 47%, respectively. Besides, the pIC50 against Plasma kallikrein [3] is 7.21.

`Cc1cc(C(=O)NCc2ccc(CN)cc2)c(C)n1CCCCCc1ccccc1` gave a negative logarithm of the IC50 (pIC50) at Plasma kallikrein [3] of 5.42.

`COCc1nn(Cc2ccc(Cn3ccccc3=O)cc2)cc1C(=O)NCc1nc(C)ccc1F` gave a negative-log IC50 (pIC50) against Plasma kallikrein [3] of 6.05.

For the compound `COc1ccc(CNC(=O)c2cnn(Cc3ccc(Cn4ccccc4=O)cc3)c2)cc1`, the inhibition is 72% on Plasma kallikrein [1] and 17% on Plasma kallikrein [2].

The compound `Cc1cc(C(=O)NCc2ccc(CN)cc2)c(C)n1Cc1ccc(-c2ccccc2)cc1` gave a negative-log IC50 (pIC50) at Plasma kallikrein [3] of 5.25.

Take `COc1cccc(CNC(=O)c2cnn(Cc3ccc(Cn4ccccc4=O)cc3)c2)c1`: the inhibition on Plasma kallikrein [1] was determined as 83%; at Plasma kallikrein [2] it was 35%. For the same compound, on Plasma kallikrein [3], the pIC50 is 7.05.

As to `COCc1nn(Cc2ccc(Cn3ccccc3=O)cc2)cc1C(=O)NCc1ncc(Cl)cc1F`, the pIC50 against Plasma kallikrein [3] is 6.80.

For the compound `Cc1cc(C(=O)NCc2ccc(CN)cc2)c(C)n1Cc1cccc(-c2cccnc2)n1`, the pIC50 against Plasma kallikrein [3] is 6.24.
